Source: ChEMBL document CHEMBL1147105, “In vitro and in vivo activities of PD 0305970 and PD 0326448, new bacterial gyrase/topoisomerase inhibitors with potent antibacterial activities versus multidrug-resistant gram-positive and fastidious organism groups” (2007)
Converted amounts (≈) assume the structure as drawn.

Key:
[1] = tested on: Enterococcus faecium; test: Antibacterial activity against VanA-resistant Enterococcus faecium; assay type: functional
Summary of the method: (§1)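 Broth microdilution MIC per CLSI guidelines, incubated at 35°C. Cation-adjusted Mueller-Hinton broth for nonfastidious organisms and staphylococci. Streptococci tested in the same broth with 3% lysed horse blood. Anaerobes tested in supplemented Brucella broth inside an anaerobe chamber (5% CO2, 5% H2, 90% N2), read after 48 h. Strains were mainly recent clinical isolates with confirmed identity.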

[2] = tested on: Enterococcus casseliflavus; test: Antibacterial activity against Enterococcus casseliflavus; assay type: functional
[3] = tested on: Listeria monocytogenes; test: Antibacterial activity against Listeria monocytogenes; assay type: functional
Summary of the method: (§2)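 Broth microdilution MIC following CLSI guidelines, in cation-adjusted Mueller-Hinton broth containing 3% lysed horse blood, incubated at 35°C. Clinical isolates with identity confirmed. Reported as MIC range, MIC50 and MIC90.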

[4] = tested on: Corynebacterium sp.; test: Antibacterial activity against Corynebacterium sp.; assay type: functional; summary of the method: as §2
[5] = tested on: Haemophilus influenzae; test: Antibacterial activity against beta-lactamase positive Haemophilus influenzae; assay type: functional
Summary of the method: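 Broth microdilution MIC following CLSI guidelines, in Haemophilus test medium at 35°C.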

[6] = tested on: Legionella pneumophila; test: Antibacterial activity against Legionella pneumophila; assay type: functional
Summary of the method: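 Broth microdilution MIC per CLSI guidelines, run in buffered yeast extract α-ketoglutarate broth at 35°C and read after 48 h.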

[7] = tested on: Moraxella catarrhalis; test: Antibacterial activity against beta-lactamase negative Moraxella catarrhalis; assay type: functional
[8] = tested on: Citrobacter koseri; test: Antibacterial activity against Citrobacter diversus; assay type: functional
Summary of the method: (§3)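 Broth microdilution MIC following CLSI guidelines, in cation-adjusted Mueller-Hinton broth, incubated at 35°C. Recent clinical isolates and reference strains, with identity confirmed by automated and standard microbiological methods. Results reported as MIC range, MIC50 and MIC90.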

[9] = tested on: Klebsiella oxytoca; test: Antibacterial activity against Klebsiella oxytoca; assay type: functional; summary of the method: as §3
[10] = tested on: Klebsiella pneumoniae; test: Antibacterial activity against Klebsiella pneumoniae; assay type: functional; summary of the method: as §3
[11] = tested on: Klebsiella pneumoniae; test: Antibacterial activity against beta-lactamase positive Klebsiella pneumoniae; assay type: functional
Summary of the method: (§4)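 MIC by CLSI broth microdilution for nonfastidious organisms, in cation-adjusted Mueller-Hinton broth incubated at 35°C.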

[12] = tested on: Morganella morganii; test: Antibacterial activity against Morganella morganii; assay type: functional; summary of the method: as §3
[13] = tested on: Proteus mirabilis; test: Antibacterial activity against Proteus mirabilis; assay type: functional; summary of the method: as §3
[14] = tested on: Salmonella typhimurium; test: Antibacterial activity against Salmonella enterica serovar Typhimurium; assay type: functional, Salmonella enterica subsp. enterica serovar Typhimurium; summary of the method: as §3
[15] = tested on: Shigella dysenteriae; test: Antibacterial activity against Shigella dysenteriae; assay type: functional
[16] = tested on: Serratia marcescens; test: Antibacterial activity against Serratia marcescens; assay type: functional; summary of the method: as §3
[17] = tested on: Acinetobacter sp.; test: Antibacterial activity against Acinetobacter sp.; assay type: functional; summary of the method: as §3
[18] = tested on: Pseudomonas aeruginosa; test: Antibacterial activity against Pseudomonas aeruginosa; assay type: functional; summary of the method: as §3
[19] = tested on: Actinomyces sp.; test: Antibacterial activity against Actinomyces sp.; assay type: functional
[20] = tested on: Fusobacterium sp.; test: Antibacterial activity against Fusobacterium sp.; assay type: functional
Summary of the method: (§5)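 Anaerobic broth microdilution MIC following CLSI guidelines, in supplemented Brucella broth. Run in an anaerobe chamber under 5% CO2, 5% H2 and 90% N2 at 35°C, and read after 48 h. Reported as MIC range, MIC50 and MIC90.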

[21] = tested on: Peptostreptococcus anaerobius; test: Antibacterial activity against Peptostreptococcus anaerobius; assay type: functional; summary of the method: as §5
[22] = tested on: Streptococcus pyogenes; test: Antibacterial activity against Streptococcus pyogenes; assay type: functional
Summary of the method: (§6)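 Broth microdilution MIC following CLSI guidelines, in cation-adjusted Mueller-Hinton broth with 3% lysed horse blood. Plates incubated at 35°C. Clinical isolates and reference strains, with identity confirmed by standard microbiological methods.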

[23] = tested on: Fusobacterium necrophorum; test: Antibacterial activity against Fusobacterium necrophorum; assay type: functional; summary of the method: as §5
[24] = tested on: Clostridioides difficile; test: Antibacterial activity against Clostridium difficile; assay type: functional; summary of the method: as §5
[25] = tested on: Bacteroides thetaiotaomicron; test: Antibacterial activity against Bacteroides thetaiotaomicron; assay type: functional; summary of the method: as §5
[26] = tested on: Bacteroides fragilis; test: Antibacterial activity against Bacteroides fragilis; assay type: functional; summary of the method: as §5
[27] = tested on: Bacteroides ovatus; test: Antibacterial activity against Bacteroides ovatus; assay type: functional; summary of the method: as §5
[28] = tested on: Staphylococcus aureus; test: Antibacterial activity against oxacillin-susceptible Staphylococcus aureus; assay type: functional; summary of the method: as §4
[29] = tested on: Staphylococcus aureus; test: Antibacterial activity against oxacillin-resistant Staphylococcus aureus; assay type: functional; summary of the method: as §1
[30] = tested on: Staphylococcus aureus; test: Antibacterial activity against vancomycin-intermediate Staphylococcus aureus; assay type: functional; summary of the method: as §1
[31] = tested on: Staphylococcus epidermidis; test: Antibacterial activity against oxacillin-susceptible Staphylococcus epidermidis; assay type: functional; summary of the method: as §4
[32] = tested on: Staphylococcus epidermidis; test: Antibacterial activity against oxacillin-resistant Staphylococcus epidermidis; assay type: functional; summary of the method: as §1
[33] = tested on: Staphylococcus haemolyticus; test: Antibacterial activity against Staphylococcus haemolyticus; assay type: functional; summary of the method: as §2
[34] = tested on: Alloiococcus otitis; test: Antibacterial activity against Alloiococcus otitidis; assay type: functional
Summary of the method: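 MIC by broth microdilution following CLSI guidelines, in cation-adjusted Mueller-Hinton broth with 3% lysed horse blood. Incubated at 35°C and read after 48 h. Reported as MIC range, MIC50 and MIC90.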

[35] = tested on: Streptococcus agalactiae; test: Antibacterial activity against Streptococcus agalactiae; assay type: functional; summary of the method: as §2
[36] = tested on: Streptococcus pneumoniae; test: Antibacterial activity against penicillin-susceptible Streptococcus pneumoniae; assay type: functional; summary of the method: as §1
[37] = tested on: Streptococcus pneumoniae; test: Antibacterial activity against penicillin-intermediate resistant Streptococcus pneumoniae; assay type: functional; summary of the method: as §1
[38] = tested on: Streptococcus pneumoniae; test: Antibacterial activity against levofloxacin-resistant Streptococcus pneumoniae; assay type: functional; summary of the method: as §1
[39] = tested on: Prevotella buccae; test: Antibacterial activity against Prevotella buccae; assay type: functional; conditions: Segatella buccae; summary of the method: as §5
[40] = tested on: Prevotella corporis; test: Antibacterial activity against Prevotella corporis; assay type: functional; summary of the method: as §5
[41] = tested on: Prevotella melaninogenica; test: Antibacterial activity against Prevotella melaninogenica; assay type: functional; summary of the method: as §5
[42] = tested on: Hoylesella oralis; test: Antibacterial activity against Prevotella oralis; assay type: functional; summary of the method: as §5
[43] = tested on: Neisseria meningitidis; test: Antibacterial activity against Neisseria meningitidis; assay type: functional
Summary of the method: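 MIC by broth microdilution in gonococcal broth, incubated at 35°C in 5% CO2. Reported as MIC range, MIC50 and MIC90.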

[44] = tested on: Streptococcus salivarius; test: Antibacterial activity against Streptococcus salivarius; assay type: functional; summary of the method: as §6
[45] = tested on: Streptococcus mitis; test: Antibacterial activity against Streptococcus mitis; assay type: functional; summary of the method: as §6
[46] = tested on: Salmonella enteritidis; test: Antibacterial activity against Salmonella enterica serovar Enteritidis; assay type: functional, Salmonella enterica subsp. enterica serovar Enteritidis; summary of the method: as §3

SMILES: Cc1c(N2CC[C@@H]([C@H](C)N)C2)c(F)cc2c(=O)[nH]c(=O)n(C3CC3)c12
- MIC50 [1]: 1 mg/L (≈ 2.89 µM)
- MIC90 [1]: 2 mg/L (≈ 5.77 µM)
- MIC50 [2]: 0.25 mg/L (≈ 0.722 µM)
- MIC90 [2]: 0.25 mg/L (≈ 0.722 µM)
- MIC50 [3]: 0.25 mg/L (≈ 0.722 µM)
- MIC90 [3]: 0.25 mg/L (≈ 0.722 µM)
- MIC50 [4]: 0.5 mg/L (≈ 1.44 µM)
- MIC90 [4]: 1 mg/L (≈ 2.89 µM)
- MIC50 [5]: 0.5 mg/L (≈ 1.44 µM)
- MIC90 [5]: 1 mg/L (≈ 2.89 µM)
- MIC50 [6]: 0.5 mg/L (≈ 1.44 µM)
- MIC90 [6]: 0.5 mg/L (≈ 1.44 µM)
- MIC50 [7]: 0.5 mg/L (≈ 1.44 µM)
- MIC90 [7]: 1 mg/L (≈ 2.89 µM)
- MIC50 [8]: 2 mg/L (≈ 5.77 µM)
- MIC90 [8]: 8 mg/L (≈ 23.1 µM)
- MIC50 [9]: 2 mg/L (≈ 5.77 µM)
- MIC90 [9]: 16 mg/L (≈ 46.2 µM)
- MIC50 [10]: 4 mg/L (≈ 11.5 µM)
- MIC90 [10]: 16 mg/L (≈ 46.2 µM)
- MIC50 [11]: 8 mg/L (≈ 23.1 µM)
- MIC90 [11]: 64 mg/L (≈ 185 µM)
- MIC50 [12]: 2 mg/L (≈ 5.77 µM)
- MIC90 [12]: 32 mg/L (≈ 92.4 µM)
- MIC50 [13]: 2 mg/L (≈ 5.77 µM)
- MIC90 [13]: 8 mg/L (≈ 23.1 µM)
- MIC50 [14]: 2 mg/L (≈ 5.77 µM)
- MIC90 [14]: 4 mg/L (≈ 11.5 µM)
- MIC50 [15]: 2 mg/L (≈ 5.77 µM)
- MIC90 [15]: 4 mg/L (≈ 11.5 µM)
- MIC50 [16]: 4 mg/L (≈ 11.5 µM)
- MIC90 [16]: 32 mg/L (≈ 92.4 µM)
- MIC50 [17]: 4 mg/L (≈ 11.5 µM)
- MIC90 [17]: 64 mg/L (≈ 185 µM)
- MIC50 [18]: 8 mg/L (≈ 23.1 µM)
- MIC90 [18]: > 64 mg/L
- MIC [19]: 1 mg/L (≈ 2.89 µM)
- MIC [20]: 0.125 mg/L (≈ 0.361 µM)
- MIC [21]: 0.06 mg/L (≈ 0.173 µM)
- MIC50 [22]: 0.03 mg/L (≈ 0.0866 µM)
- MIC90 [22]: 0.03 mg/L (≈ 0.0866 µM)
- MIC [23]: 0.125 mg/L (≈ 0.361 µM)
- MIC50 [24]: 2 mg/L (≈ 5.77 µM)
- MIC90 [24]: 8 mg/L (≈ 23.1 µM)
- MIC50 [25]: 16 mg/L (≈ 46.2 µM)
- MIC90 [25]: 32 mg/L (≈ 92.4 µM)
- MIC50 [26]: 8 mg/L (≈ 23.1 µM)
- MIC90 [26]: 16 mg/L (≈ 46.2 µM)
- MIC50 [27]: 16 mg/L (≈ 46.2 µM)
- MIC90 [27]: 32 mg/L (≈ 92.4 µM)
- MIC50 [28]: 0.25 mg/L (≈ 0.722 µM)
- MIC90 [28]: 0.25 mg/L (≈ 0.722 µM)
- MIC50 [29]: 0.25 mg/L (≈ 0.722 µM)
- MIC90 [29]: 0.5 mg/L (≈ 1.44 µM)
- MIC [30]: 0.25 mg/L (≈ 0.722 µM)
- MIC [31]: 0.125 mg/L (≈ 0.361 µM)
- MIC50 [32]: 0.25 mg/L (≈ 0.722 µM)
- MIC90 [32]: 0.25 mg/L (≈ 0.722 µM)
- MIC50 [33]: 0.25 mg/L (≈ 0.722 µM)
- MIC90 [33]: 1 mg/L (≈ 2.89 µM)
- MIC50 [34]: 0.008 mg/L (≈ 0.0231 µM)
- MIC90 [34]: 0.008 mg/L (≈ 0.0231 µM)
- MIC50 [35]: 0.015 mg/L (≈ 0.0433 µM)
- MIC90 [35]: 0.03 mg/L (≈ 0.0866 µM)
- MIC50 [36]: 0.03 mg/L (≈ 0.0866 µM)
- MIC90 [36]: 0.06 mg/L (≈ 0.173 µM)
- MIC50 [37]: 0.06 mg/L (≈ 0.173 µM)
- MIC90 [37]: 0.125 mg/L (≈ 0.361 µM)
- MIC50 [38]: 0.06 mg/L (≈ 0.173 µM)
- MIC90 [38]: 0.06 mg/L (≈ 0.173 µM)
- MIC50 [39]: 0.5 mg/L (≈ 1.44 µM)
- MIC90 [39]: 2 mg/L (≈ 5.77 µM)
- MIC50 [40]: 0.5 mg/L (≈ 1.44 µM)
- MIC90 [40]: 2 mg/L (≈ 5.77 µM)
- MIC50 [41]: 0.5 mg/L (≈ 1.44 µM)
- MIC90 [41]: 2 mg/L (≈ 5.77 µM)
- MIC50 [42]: 0.5 mg/L (≈ 1.44 µM)
- MIC90 [42]: 2 mg/L (≈ 5.77 µM)
- MIC50 [43]: 0.5 mg/L (≈ 1.44 µM)
- MIC90 [43]: 1 mg/L (≈ 2.89 µM)
- MIC50 [44]: 0.03 mg/L (≈ 0.0866 µM)
- MIC90 [44]: 0.06 mg/L (≈ 0.173 µM)
- MIC50 [45]: 0.03 mg/L (≈ 0.0866 µM)
- MIC90 [45]: 0.06 mg/L (≈ 0.173 µM)
- MIC50 [46]: 2 mg/L (≈ 5.77 µM)
- MIC90 [46]: 4 mg/L (≈ 11.5 µM)
